This note sets out measurements from ChEMBL document CHEMBL1132932, “Design of a Gag pentapeptide analogue that binds human cyclophilin A more efficiently than the entire capsid protein: new insights for the development of novel anti-HIV-1 drugs” (J Med Chem, 2000).

Starred links: 1 amine or outer side, 2 acyl side, 3 side chain; linkers in the order of their positions; H or OH if unused. Non-standard residues stand in square brackets, D forms with d. Residues, ends and D or L forms follow the SMILES beside them. *: point of attachment. Desaminohistidyl = O=C(CCc1c[nH]cn1)*; NHCH2CHPh2 = c1ccc(C(CN*)c2ccccc2)cc1; NHCHPh2 = c1ccc(C(N*)c2ccccc2)cc1; pNA = O=[N+]([O-])c1ccc(N*)cc1; NHPhenethyl = c1ccc(CCN*)cc1; Suc = O=C(CCC(=O)[*:2])[*:1]; Isovaleryl = CC(C)CC(=O)*; Ac5c = NC1(C(=O)O)CCCC1; Api = NC1(C(=O)O)CCNCC1; Aib = CC(C)(N)C(=O)O; NHBn = c1ccc(CN*)cc1 Some results are limits rather than exact numbers.

Test [1] has as its target T1, Peptidyl-prolyl cis-trans isomerase A (Homo sapiens, UniProt P62937). The test is described as follows: 50% inhibitory concentration of competitive binding against human Peptidyl-prolyl isomerase activity using uncoupled assay. The method in brief:
(§1)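 Recombinant human hCyp-18 (expressed in E. coli M15, ion-exchange purified), 16 nM in 35 mM Hepes pH 7.8, preincubated 2 min with peptides added from DMSO stocks (100 µM to 100 mM). Substrate Suc-Ala-Ala-Pro-Phe-DFA in TFE/0.47 M LiCl added to a final 200 µM. Uncoupled cis/trans isomerization followed by absorbance at 246 nm, 10 °C, over 6 min. Pseudo-first-order k_obs taken from 0.05–0.5 min data, activity expressed relative to uncatalyzed rate, n = 2.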
Target sequence in this assay (P62937 whole entry): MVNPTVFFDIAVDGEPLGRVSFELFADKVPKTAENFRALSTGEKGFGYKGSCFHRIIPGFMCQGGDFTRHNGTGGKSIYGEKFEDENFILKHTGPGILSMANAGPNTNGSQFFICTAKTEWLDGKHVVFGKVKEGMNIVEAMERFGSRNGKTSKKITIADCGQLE

The target of test [2] is T1, Peptidyl-prolyl cis-trans isomerase A. The test is described as follows: % inhibition of competitive binding, at 500 uM, against human Peptidyl-prolyl isomerase. The procedure, abridged:
as §1
Target sequence in this assay (P62937 whole entry, looked up): as the sequence (P62937 whole entry) above

Test [3] shares this target. The experiment in a line: % inhibition of competitive binding, at 500 uM, against hCyp-18 PPIase activity using uncoupled assay.
Target sequence in this assay (P62937 whole entry, looked up): as the sequence (P62937 whole entry) above
The target is the same in test [4]. The experiment in a line: % inhibition of competitive binding, at 500 uM, against human Peptidyl-prolyl isomerase activity using uncoupled assay.
Target sequence in this assay (P62937 whole entry, looked up): as the sequence (P62937 whole entry) above

`CC[C@H](C)[C@H](NC(=O)[C@@H]1CCCN1C(=O)CNC(=O)[C@H](C)NC(=O)[C@H](Cc1c[nH]cn1)NC(=O)[C@@H](N)C(C)C)C(=O)N[C@@H](C)C(N)=O` showed an IC50 in test [1] of 2100 µM. With `CC(=O)N[C@H](C(=O)N[C@@H](Cc1c[nH]cn1)C(=O)N[C@@H](C)C(=O)NCC(=O)N1CCC[C@H]1C(=O)N[C@H](C(=O)N[C@H](C)C(N)=O)c1ccccc1)C(C)C`, in test [1], the 50% inhibitory concentration (IC50) was determined as 820 µM. This compound came in with an inhibition in test [2] of 43%. The compound `CC(=O)N[C@H](C(=O)N[C@@H](Cc1cnc[nH]1)C(=O)N[C@@H](C)C(=O)NCC(=O)N1CCC[C@H]1C(=O)N[C@H](C(=O)N[C@@H](C)C(N)=O)C(C)C)C(C)C` displayed a 50% inhibitory concentration (IC50) in test [1] of 1500 µM. Still for that read-out and setting: next, `CC(=O)N[C@H](C(=O)N[C@@H](Cc1cnc[nH]1)C(=O)N[C@@H](C)C(=O)NCC(=O)N1CCC[C@H]1C(=O)N[C@@H](C(=O)N[C@H](C)C(N)=O)c1ccccc1)C(C)C`: 970 µM. On the same count and under the same terms, in the case of `CC[C@H](C)[C@H](NC(=O)[C@@H]1CCCN1C(=O)CNC(=O)C(C)(C)NC(=O)[C@H](Cc1c[nH]cn1)NC(=O)[C@@H](NC(C)=O)C(C)C)C(=O)N[C@@H](C)C(N)=O` it was 760 µM. On the same count and under the same terms, in the case of `CC(=O)N[C@H](C(=O)N[C@@H](Cc1cnc[nH]1)C(=O)N[C@@H](C)C(=O)NCC(=O)N1CCC[C@H]1C(=O)N[C@@H](CCC(N)=O)C(=O)N[C@@H](C)C(N)=O)C(C)C` it was 1300 µM; in that of `CC(=O)N[C@H](C(=O)N[C@@H](Cc1c[nH]cn1)C(=O)N[C@@H](C)C(=O)NCC(=O)N1CCC[C@H]1C(=O)NCC(=O)N[C@@H](C)C(N)=O)C(C)C`, 2800 µM; in that of `CC[C@H](C)[C@H](NC(=O)[C@@H]1CCCN1C(=O)CNC(=O)[C@H](C)NC(=O)[C@H](Cc1cnc[nH]1)NC(=O)[C@@H](NC(C)=O)C(C)C)C(=O)N[C@@H](C)C(N)=O`, 850 µM. As to `CC(=O)N[C@H](C(=O)N[C@@H](Cc1c[nH]cn1)C(=O)N[C@@H](C)C(=O)NCC(=O)N1CCC[C@H]1C(=O)NCC(=O)N[C@H](C)C(N)=O)C(C)C`, the inhibition in test [2] amounted to 28%. On the same count and under the same terms, next, `CC(=O)N[C@H](C(=O)N[C@@H](Cc1c[nH]cn1)C(=O)N[C@@H](C)C(=O)NCC(=O)N1CCC[C@H]1C(=O)N[C@@H](C(=O)N[C@H](C)C(N)=O)c1ccccc1)C(C)C`: 37%.

Turning to `CC(=O)N[C@H](C(=O)N[C@@H](Cc1c[nH]cn1)C(=O)N[C@@H](C)C(=O)NCC(=O)N1CCC[C@H]1C(=O)N[C@@H](CCC(N)=O)C(=O)N[C@H](C)C(N)=O)C(C)C`, in test [2], the inhibition was determined as 15%.

`CC(=O)N[C@H](C(=O)N[C@@H](Cc1c[nH]cn1)C(=O)N[C@@H](C)C(=O)NCC(=O)N1CCC[C@H]1C(=O)N[C@H](C(=O)N[C@H](C)C(N)=O)C(C)C)C(C)C`: the inhibition in test [2] worked out at 31%.

`CC[C@@H](C)[C@@H](NC(=O)[C@@H]1CCCN1C(=O)CNC(=O)C(C)(C)NC(=O)[C@H](Cc1c[nH]cn1)NC(=O)[C@@H](NC(C)=O)C(C)C)C(=O)N[C@H](C)C(N)=O`: the inhibition in test [2] amounted to 45%. On the same count and under the same terms, next, `CC[C@@H](C)[C@@H](NC(=O)[C@@H]1CCCN1C(=O)CNC(=O)[C@H](C)NC(=O)[C@H](Cc1c[nH]cn1)NC(=O)[C@@H](NC(C)=O)C(C)C)C(=O)N[C@H](C)C(N)=O`: 19%.

The compound `CC[C@H](C)[C@H](NC(=O)[C@@H]1CCCN1C(=O)CNC(=O)[C@H](C)NC(=O)CCc1c[nH]cn1)C(=O)N[C@H](C)C(N)=O` displayed an inhibition in test [2] of 20%. Compound `CC[C@H](C)[C@H](NC(=O)[C@@H]1CCCN1C(=O)CNC(=O)[C@H](C)NC(=O)[C@@H](N)Cc1c[nH]cn1)C(=O)N[C@H](C)C(=O)O` returned an inhibition in test [2] of 15%. On to `CC[C@H](C)[C@H](NC(=O)[C@@H]1CCCN1C(=O)CNC(=O)[C@H](C)NC(=O)[C@H](Cc1c[nH]cn1)NC(=O)CC(C)C)C(=O)N[C@H](C)C(N)=O`, for which the inhibition in test [2] is 76%. Same read-out and setting: next, `CC[C@H](C)[C@H](NC(=O)[C@@H]1CCCN1C(=O)CNC(=O)[C@H](C)NC(=O)[C@H](Cc1c[nH]cn1)NC(=O)[C@@H](N)C(C)C)C(=O)N[C@H](C)C(N)=O`: 11%.

Compound `CC[C@H](C)[C@H](NC(=O)[C@@H]1CCCN1C(=O)CNC(=O)[C@H](C)NC(=O)[C@H](Cc1c[nH]cn1)NC(C)=O)C(=O)NCc1ccccc1` (Ac-HAGPI-NHBn) had an IC50 in test [1] of 280 µM. Also, the inhibition in test [2] was 55%.

Regarding `CC[C@H](C)[C@H](NC(=O)[C@@H]1CCCN1C(=O)CNC(=O)[C@H](C)NC(=O)[C@H](Cc1c[nH]cn1)NC(=O)[C@@H](NC(C)=O)C(C)C)C(=O)NCc1ccccc1` (Ac-VHAGPI-NHBn), in test [1], the IC50 was 115 µM. The inhibition in test [2] came to 88%. In test [3], `CC[C@H](C)[C@H](NC(=O)[C@@H]1CCCN1C(=O)CNC(=O)[C@H](C)NC(=O)[C@H](Cc1c[nH]cn1)NC(=O)[C@@H](NC(C)=O)C(C)C)C(=O)NCC(c1ccccc1)c1ccccc1` (Ac-VHAGPI-NHCH2CHPh2) registered an inhibition of 54%. Compound `CC[C@H](C)[C@H](NC(=O)[C@@H]1CCCN1C(=O)CNC(=O)[C@H](C)NC(=O)[C@H](Cc1c[nH]cn1)NC(=O)[C@@H](NC(C)=O)C(C)C)C(=O)NC(c1ccccc1)c1ccccc1` (Ac-VHAGPI-NHCHPh2) gave an IC50 in test [1] of 1500 µM. The compound also registered an inhibition in test [2] of 38%. `CC[C@H](C)[C@H](NC(=O)[C@@H]1CCCN1C(=O)CNC(=O)[C@H](C)NC(=O)[C@H](Cc1c[nH]cn1)NC(=O)[C@@H](NC(C)=O)C(C)C)C(=O)NCCc1ccccc1` (Ac-VHAGPI-NHPhenethyl) had an inhibition in test [3] of 55%.

`CC(=O)N[C@H](C(=O)N[C@@H](Cc1cnc[nH]1)C(=O)N[C@@H](C)C(=O)NCC(=O)N1CCC[C@H]1C(=O)NC1(C(=O)N[C@@H](C)C(N)=O)CCCC1)C(C)C` (Ac-VHAGP[Ac5c]A-NH2) displayed an IC50 in test [1] of 680 µM. With `CC(=O)N[C@H](C(=O)N[C@@H](Cc1c[nH]cn1)C(=O)N[C@@H](C)C(=O)NCC(=O)N1CCC[C@H]1C(=O)NC1(C(=O)N[C@@H](C)C(N)=O)CCCC1)C(C)C` (Ac-VHAGP[Ac5c]A-NH2), the inhibition in test [4] was determined as 52%. For the compound `CC(=O)N[C@H](C(=O)N[C@@H](Cc1c[nH]cn1)C(=O)N[C@@H](C)C(=O)NCC(=O)N1CCC[C@H]1C(=O)NC(C)(C)C(=O)N[C@@H](C)C(N)=O)C(C)C` (Ac-VHAGP[Aib]A-NH2), the IC50 in test [1] is more than 10000 µM. In turn, `CC(=O)N[C@H](C(=O)N[C@@H](Cc1c[nH]cn1)C(=O)N[C@@H](C)C(=O)NCC(=O)N1CCC[C@H]1C(=O)NC1(C(=O)N[C@@H](C)C(N)=O)CCNCC1)C(C)C` (Ac-VHAGP[Api]A-NH2) yielded a concentration for half-maximal inhibition (IC50) in test [1] of more than 10000 µM. In test [1], `CC[C@H](C)[C@H](NC(=O)[C@@H]1CCCN1C(=O)CNC(=O)[C@H](C)NC(=O)CCc1cnc[nH]1)C(=O)NCc1ccccc1` (Desaminohistidyl-AGPI-NHBn) returned an IC50 of more than 10000 µM. In turn, `CC[C@H](C)[C@H](NC(=O)[C@@H]1CCCN1C(=O)CNC(=O)[C@H](C)NC(=O)[C@H](Cc1cnc[nH]1)NC(=O)[C@@H](N)C(C)C)C(=O)NCc1ccccc1` (H-VHAGPI-NHBn) had an IC50 in test [1] of 260 µM. `CC[C@H](C)[C@H](NC(=O)[C@@H]1CCCN1C(=O)CNC(=O)[C@H](C)NC(=O)[C@H](Cc1c[nH]cn1)NC(=O)[C@@H](N)C(C)C)C(=O)NCc1ccccc1` (H-VHAGPI-NHBn): the inhibition in test [2] was found to be 59%. As to `CC[C@H](C)[C@H](NC(=O)[C@@H]1CCCN1C(=O)CNC(=O)[C@H](C)NC(=O)[C@H](Cc1cnc[nH]1)NC(=O)CC(C)C)C(=O)NCc1ccccc1` (Isovaleryl-HAGPI-NHBn), the IC50 in test [1] is 6 µM.

Regarding `CC[C@H](C)[C@H](NC(=O)[C@@H]1CCCN1C(=O)CNC(=O)[C@H](C)NC(=O)[C@H](Cc1c[nH]cn1)NC(=O)CC(C)C)C(=O)NCc1ccccc1` (Isovaleryl-HAGPI-NHBn), the inhibition in test [2] was 99%.

Consider `CC(C)CC(=O)N[C@@H](Cc1cnc[nH]1)C(=O)N[C@@H](C)C(=O)NCC(=O)N1CCC[C@H]1C(=O)NC1(C(=O)NCc2ccccc2)CCCC1` (Isovaleryl-HAGP[Ac5c]-NHBn), for which the half-maximal inhibitory concentration (IC50) in test [1] was 90 µM. This lies in the double-digit micromolar range.

In the case of `CC(C)CC(=O)N[C@@H](Cc1c[nH]cn1)C(=O)N[C@@H](C)C(=O)NCC(=O)N1CCC[C@H]1C(=O)NC1(C(=O)NCc2ccccc2)CCCC1` (Isovaleryl-HAGP[Ac5c]-NHBn), the inhibition in test [2] turned out to be 57%. In test [1], `CC[C@H](C)[C@H](NC(=O)[C@@H]1CCCN1C(=O)CNC(=O)C(C)(C)NC(=O)[C@H](Cc1cnc[nH]1)NC(=O)CC(C)C)C(=O)NCc1ccccc1` (Isovaleryl-H[Aib]GPI-NHBn) showed an IC50 of more than 10000 µM.

With `CC(C)CC(=O)N[C@@H](Cc1c[nH]cn1)C(=O)NC(C)(C)C(=O)NCC(=O)N1CCC[C@H]1C(=O)NC1(C(=O)NCc2ccccc2)CCCC1` (Isovaleryl-H[Aib]GP[Ac5c]-NHBn), in test [1], the IC50 was determined as 500 µM. The same compound showed an inhibition in test [2] of 50%. On to `C[C@H](NC(=O)CCC(=O)O)C(=O)N[C@@H](C)C(=O)N1CCC[C@H]1C(=O)N[C@@H](Cc1ccccc1)C(=O)Nc1ccc([N+](=O)[O-])cc1` (Suc-AAPF-pNA), for which the inhibition in test [3] is 38%. In the case of `CC[C@H](C)[C@H](NC(=O)[C@@H]1CCCN1C(=O)CNC(=O)[C@H](C)NC(=O)[C@H](Cc1c[nH]cn1)NC(=O)[C@@H](NC(=O)CCC(=O)O)C(C)C)C(=O)N[C@@H](C)C(N)=O` (Suc-VHAGPIA-NH2), the IC50 in test [1] worked out at 1000 µM. In addition, the inhibition in test [2] is 13%. The compound Ac-VQAGPIA-NH2 gave an IC50 in test [1] of 2500 µM. This lies in the millimolar range.

The IC50 is the concentration that gives 50% inhibition. Low readings indicate greater potency, high ones weaker potency. One may read the inhibition as the drop in the measured response relative to a control, in per cent. Lower therefore signals a response near the control.
